Article PMC8599380 (European Journal of Drug Metabolism and Pharmacokinetics, 2021)
Like-named read-outs stand apart in the source and are kept apart here.

Experiments:
[1] = cited from earlier work
[2] = cited from earlier work; remark: listed apart in the source
[3] = system: patients with hematologic and solid tumor malignancies; conditions: cited from earlier work
[4] = mouse plasma; cited from earlier work
[5] = Population pharmacokinetic model; assay type: in vivo, human
Summary of the method: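 Patients dosed orally three or four times weekly; 28-day cycles of 3 weeks dosing then 7 days off. Plasma sampled pre-dose to 24 h on day 1, 5 and/or 19 (882 concentrations). FOCE-I estimation; lag-time and transit absorption models tested; exponential IIV; additive residual error on log data. Median-normalized power covariate models; forward P<0.05, backward P 0.01; bootstrap evaluation.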

[6] = oral flat dose, preliminary phase 1 data

CC(C)[C@H](C(=O)Nc1ccc(C(=O)NO)cc1)c1ccccc1 [REC-2282]
dose recovered in urine ([1]; rat urine): 5% | oral bioavailability ([1]; rats, preclinical, ref unpublished data): 100% | oral bioavailability ([2]; mice, preclinical, ref unpublished data): 26% | dose recovered in urine ([2]; mouse urine): 1.4% | clinical response ([3]; 27 patients enrolled): minimal response to progressive disease | most common adverse event ([3]; 27 patients enrolled): dose-dependent cytopenias | observed dose-limiting toxicities [3]: grade 4 thrombocytopenia, febrile neutropenia and grade 3 neutropenia with infection and grade 4 psychosis | coefficient of variation (CV) in apparent oral clearance among dose levels [3, 6]: 36 to 76% | coefficient of variation (CV) in peak concentrations among dose levels [3, 6]: 24–66% | median progression-free survival ([3]; patients with NF2 and meningiomas): 9.1 months | median progression-free survival ([3]; solid tumors): 3.6 months | bound to plasma proteins [4]: 96% | variability in dose-normalized AUC ([5]; 55 patients, 20 mg to 80 mg): 24.1% | variability in dose-normalized Cmax ([5]; 55 patients, 20 mg to 80 mg): 29.6% | dose proportionality of pharmacokinetics ([5]; flat doses 20 mg to 80 mg): dose-proportional
